Source: ChEMBL document CHEMBL4665832, “Benzylidene thiazolidinediones: Synthesis, in vitro investigations of antiproliferative mechanisms and in vivo efficacy determination in combination with Imatinib” (Bioorg Med Chem Lett, 2020)

How the values were obtained:
[1] = tested on: PC-3; test: Antiproliferative activity against human PC-3 cells assessed as cell growth inhibition; type: functional
Outline: (§1)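 Cell lines screened for growth inhibition and GI₅₀ derived. Each value is the mean of 3 independent experiments.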

[2] = Cytotoxicity against hepatocytes (unknown origin) assessed as cell growth by MTT assay relative to control; type: cell-based, Hepatocyte; design: concentration or dose not given beside the values
[3] = tested on: HOP-62; test: Antiproliferative activity against human HOP-62 cells assessed as cell growth inhibition; type: functional; outline: as §1
[4] = tested on: MCF7; test: Antiproliferative activity against human MCF7 cells assessed as cell growth inhibition; type: functional; outline: as §1
[5] = tested on: K562; test: Antiproliferative activity against human K562 cells assessed as cell growth inhibition; type: functional; outline: as §1
[6] = tested on: KB; test: Antiproliferative activity against human KB cells assessed as cell growth inhibition; type: functional; outline: as §1
[7] = Antiproliferative activity against human GURAV cells assessed as cell growth inhibition; type: functional; outline: as §1
[8] = tested on: A549; test: Antiproliferative activity against human A549 cells assessed as cell growth inhibition; type: functional; outline: as §1
[9] = tested on: NCI-H226; test: Antiproliferative activity against human NCI-H226 cells assessed as cell growth inhibition; type: functional; outline: as §1
[10] = tested on: HL-60; test: Antiproliferative activity against human HL-60 cells assessed as cell growth inhibition; type: functional; outline: as §1
[11] = tested on: U-937; test: Antiproliferative activity against human U-937 cells assessed as cell growth inhibition; type: functional; outline: as §1
[12] = tested on: Jurkat; test: Antiproliferative activity against human Jurkat cells assessed as cell growth inhibition; type: functional; outline: as §1
[13] = tested on: MOLT-4; test: Antiproliferative activity against human MOLT-4 cells assessed as cell growth inhibition; type: functional; outline: as §1

Question: For `O=C(COc1ccc(/C=C2\SC(=O)NC2=O)cc1)Nc1cccc([N+](=O)[O-])c1`, which GI50 [1] is on record?
Answer: The GI50 was > 100 µM.

Question: What about the viability [2] of the same molecule?
Answer: Its viability is > 70%.

Question: And the GI50 [3]?
Answer: Its GI50 is > 100 µM.

Question: And the GI50 [4]?
Answer: Its GI50 is 58.5 µM.

Question: And the GI50 [5]?
Answer: The GI50 was 20.5 µM.

Question: What about the GI50 [6] of the same molecule?
Answer: Its GI50 is > 100 µM.

Question: What about the GI50 [7] of the same molecule?
Answer: Its GI50 is 71.5 µM.

Question: For `O=C1NC(=O)/C(=C/c2ccc(OCC(=O)N3C(=O)c4ccccc4S3(=O)=O)cc2)S1`, which viability [2] is on record?
Answer: The viability was > 70%.

Question: With `CCc1ccc(CCOc2ccc(CC3SC(=O)NC3=O)cc2)nc1` (stereo not drawn) [PIOGLITAZONE] as the molecule, how does the GI50 [5] read?
Answer: Its GI50 is 40.1 µM.

Question: With `COc1cccc2c1C(=O)c1c(O)c3c(c(O)c1C2=O)C[C@@](O)(C(=O)CO)C[C@@H]3O[C@H]1C[C@H](N)[C@H](O)[C@H](C)O1` [DOXORUBICIN] as the molecule, how does the GI50 [1] read?
Answer: The GI50 was < 0.1 µM.

Question: And the GI50 [3]?
Answer: The GI50 was < 0.1 µM.

Question: And the GI50 [4]?
Answer: The GI50 was < 0.1 µM.

Question: And the GI50 [5]?
Answer: The GI50 was < 0.1 µM.

Question: What about the GI50 [6] of the same molecule?
Answer: Its GI50 is < 0.1 µM.

Question: And the GI50 [7]?
Answer: Its GI50 is < 0.1 µM.

Question: For `O=C(COc1ccc(/C=C2\SC(=O)NC2=O)cc1)Nc1ccc([N+](=O)[O-])cc1`, which GI50 [1] is on record?
Answer: The GI50 was > 100 µM.

Question: And the viability [2]?
Answer: The viability was > 70%.

Question: What about the GI50 [3] of the same molecule?
Answer: The GI50 was > 100 µM.

Question: And the GI50 [4]?
Answer: Its GI50 is 72.5 µM.

Question: What about the GI50 [5] of the same molecule?
Answer: The GI50 was 29.5 µM.

Question: And the GI50 [6]?
Answer: The GI50 was > 100 µM.

Question: What about the GI50 [7] of the same molecule?
Answer: Its GI50 is > 100 µM.

Question: What does the source list for `O=C(COc1ccc(/C=C2\SC(=O)NC2=O)cc1)Nc1ccccc1`?
Answer: GI50 [1]: > 100 µM; viability [2]: > 70%; GI50 [3]: > 100 µM; GI50 [4]: 74.5 µM; GI50 [5]: 17.6 µM; GI50 [6]: > 100 µM; GI50 [7]: 57 µM

Question: For `O=C(COc1ccc(/C=C2\SC(=O)NC2=O)cc1)Nc1ncc([N+](=O)[O-])s1`, which viability [2] is on record?
Answer: The viability was > 70%.

Question: Which results are given for `O=C(COc1ccc(/C=C2\SC(=O)NC2=O)cc1)Nc1nc2ccccc2s1`?
Answer: viability [2]: > 70%; GI50 [8]: 46.9 µM; GI50 [9]: 26.5 µM

Question: With `Cc1ccc(NC(=O)COc2ccc(/C=C3\SC(=O)NC3=O)cc2)cc1Cl` as the molecule, how does the GI50 [1] read?
Answer: The GI50 was > 100 µM.

Question: And the viability [2]?
Answer: Its viability is > 70%.

Question: And the GI50 [3]?
Answer: The GI50 was > 100 µM.

Question: And the GI50 [4]?
Answer: The GI50 was 61.8 µM.

Question: And the GI50 [5]?
Answer: Its GI50 is 19.6 µM.

Question: What about the GI50 [6] of the same molecule?
Answer: The GI50 was 99.6 µM.

Question: What about the GI50 [7] of the same molecule?
Answer: The GI50 was 71.4 µM.

Question: With `Cc1cccc2sc(NC(=O)COc3ccc(/C=C4\SC(=O)NC4=O)cc3)nc12` as the molecule, how does the GI50 [1] read?
Answer: Its GI50 is > 100 µM.

Question: And the viability [2]?
Answer: Its viability is > 70%.

Question: And the GI50 [3]?
Answer: Its GI50 is > 100 µM.

Question: And the GI50 [4]?
Answer: Its GI50 is 61.2 µM.

Question: And the GI50 [5]?
Answer: Its GI50 is 45.8 µM.

Question: What about the GI50 [6] of the same molecule?
Answer: The GI50 was > 100 µM.

Question: What about the GI50 [7] of the same molecule?
Answer: Its GI50 is 58.7 µM.

Question: With `O=C(COc1ccc(/C=C2\SC(=O)NC2=O)cc1)Nc1ccc(F)cc1` as the molecule, how does the GI50 [10] read?
Answer: Its GI50 is 61.1 µM.

Question: And the GI50 [1]?
Answer: The GI50 was > 100 µM.

Question: And the GI50 [11]?
Answer: Its GI50 is 63.9 µM.

Question: What about the GI50 [12] of the same molecule?
Answer: The GI50 was 59.9 µM.

Question: And the viability [2]?
Answer: Its viability is > 70%.

Question: And the GI50 [3]?
Answer: Its GI50 is 68 µM.

Question: What about the GI50 [13] of the same molecule?
Answer: The GI50 was 53.5 µM.

Question: And the GI50 [4]?
Answer: Its GI50 is 54.6 µM.

Question: And the GI50 [5]?
Answer: Its GI50 is 9.6 µM.

Question: And the GI50 [6]?
Answer: Its GI50 is > 100 µM.

Question: What about the GI50 [7] of the same molecule?
Answer: Its GI50 is 56.8 µM.

Question: Which results are given for `O=C(COc1ccc(/C=C2\SC(=O)NC2=O)cc1)Nc1ccc(Br)cc1`?
Answer: GI50 [1]: 86.6 µM; viability [2]: > 70%; GI50 [3]: 45.4 µM; GI50 [4]: 55.1 µM; GI50 [5]: 23.4 µM; GI50 [6]: 32.1 µM; GI50 [7]: 54.4 µM

Question: For `O=C1NC(=O)/C(=C/c2ccc(OCC(=O)N3c4ccccc4Sc4ccccc43)cc2)S1`, which viability [2] is on record?
Answer: Its viability is > 70%.

Question: What about the GI50 [8] of the same molecule?
Answer: The GI50 was > 100 µM.

Question: What about the GI50 [9] of the same molecule?
Answer: The GI50 was 82.1 µM.
